Measurements from ChEMBL document CHEMBL3797089, “Morusin Induces TRAIL Sensitization by Regulating EGFR and DR5 in Human Glioblastoma Cells” (J Nat Prod, 2016).
The source made the active and inactive calls. The calls are words filed in the database; no cut-off is given here.

Assays:
LN-18 = test: Effect on DR4 expression in human LN18 cells upto 25 uM after 24 hrs by Western blot analysis; format: functional, cell-based
How it was run: (§1)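 Cells exposed to a range of morusin concentrations for 24 h. Cell extracts immunoblotted for DR4, DR5, DcR1 and DcR2, with β-actin as internal control and HRP-conjugated secondary antibodies (1:5000).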

U-87 MG [1] = test: Induction of apoptosis in human U87MG cells assessed as increase in cleaved caspase 9 levels at 2.5 uM after 24 hrs by Western blot analysis in presence of TRAIL; format: functional, cell-based; conditions: U-87MG ATCC
How it was run: (§2)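 U87MG and T98G given TRAIL 25 ng/mL plus morusin 2.5 μM together for 24 h; single-agent arms used TRAIL 50 ng/mL or morusin 5 μM. Lysates immunoblotted for cleaved caspase 3, 8, 9 and cleaved PARP, with β-actin as internal control.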

[2] = Cytotoxicity against human U138MG cells assessed as reduction in cell viability after 24 hrs by MTT assay; format: functional, cell-based; conditions: U138-MG
How it was run: (§3)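 Seeded 3–5 × 10^3 cells/well, treated the next day with a range of morusin (DMSO stock) for 24 h, 37 °C, 5% CO2. Then fresh medium with 1 mg/mL MTT for 2 h at 37 °C, lysis buffer overnight at 37 °C, OD 570 nm. Mean ± SD from at least three independent experiments in triplicate.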

[3] = Reduction of EGFR expression in human U251MG cells at 25 uM after 24 hrs by Western blot analysis; format: functional, cell-based; conditions: U-251
How it was run: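 LN18, U87MG, T98G, U251MG and U373MG glioblastoma cells were exposed to morusin for 24 h. Cells were maintained in DMEM, MEM or RPMI with 10% FBS at 37 °C and 5% CO2. Whole-cell lysates were Western blotted for receptor proteins, with β-actin as internal control.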

U-87 MG [4] = test: Induction of DR5 expression in human U87MG cells at 25 uM by Western blot analysis; format: functional, cell-based; conditions: U-87MG ATCC, TDE = time-dependent effect
How it was run: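 Time course: U87MG and U373MG cells held at 25 μM morusin for the times indicated. Extracts immunoblotted (cIAP1 or DR5), with β-actin as loading control.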

T98G [5] = test: Induction of apoptosis in human T98G cells assessed as increase in cleaved caspase 8 levels at 2.5 uM after 24 hrs by Western blot analysis in presence of TRAIL; format: functional, cell-based; how it was run: as §2
[6] = molecular target: Signal transducer and activator of transcription 3 (Homo sapiens) (UniProt P40763); test: Inhibition of STAT3 phosphorylation in human U87MG cells measured up to 25 uM after 24 hrs by Western blot analysis; format: cell-based; conditions: U-87MG ATCC
Signal transducer and activator of transcription 3 (Homo sapiens), sequence (P40763 whole entry): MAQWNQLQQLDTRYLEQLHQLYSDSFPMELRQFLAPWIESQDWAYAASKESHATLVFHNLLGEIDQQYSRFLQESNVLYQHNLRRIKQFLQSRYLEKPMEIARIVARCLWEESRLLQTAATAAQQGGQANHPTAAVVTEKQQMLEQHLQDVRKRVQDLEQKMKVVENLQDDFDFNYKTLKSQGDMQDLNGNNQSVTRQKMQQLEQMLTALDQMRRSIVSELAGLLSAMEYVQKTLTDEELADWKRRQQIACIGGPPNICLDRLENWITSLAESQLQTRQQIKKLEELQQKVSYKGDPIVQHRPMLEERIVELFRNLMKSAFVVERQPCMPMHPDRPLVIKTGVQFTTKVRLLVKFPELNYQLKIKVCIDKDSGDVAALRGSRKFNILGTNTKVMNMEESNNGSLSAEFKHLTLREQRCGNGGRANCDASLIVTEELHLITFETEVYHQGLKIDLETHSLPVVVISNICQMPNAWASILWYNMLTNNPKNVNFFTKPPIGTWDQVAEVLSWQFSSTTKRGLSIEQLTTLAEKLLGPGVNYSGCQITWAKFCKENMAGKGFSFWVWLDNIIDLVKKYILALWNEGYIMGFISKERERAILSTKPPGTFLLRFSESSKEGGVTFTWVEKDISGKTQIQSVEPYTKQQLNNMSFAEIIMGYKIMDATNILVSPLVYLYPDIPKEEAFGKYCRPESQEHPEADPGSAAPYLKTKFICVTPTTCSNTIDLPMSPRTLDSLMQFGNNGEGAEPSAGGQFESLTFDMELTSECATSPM
How it was run: (§4)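 Cells grown in MEM (U87MG) or RPMI (U373MG) with 10% FBS, 5% CO2, 37 °C. Treated for 24 h with the indicated concentrations of morusin (DMSO stock). Whole-cell lysates immunoblotted for phosphorylated and total proteins, with β-actin as internal control.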

[7] = Reduction of survivin expression in human U373MG cells after 24 hrs by Western blot analysis; format: functional, cell-based; conditions: U-373MG ATCC
How it was run: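 U87MG (MEM) and U373MG (RPMI) cells were given graded morusin concentrations for 24 h. Whole-cell extracts were immunoblotted for anti-apoptotic proteins, with β-actin as loading control.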

[8] = Cytotoxicity against human LN18 cells assessed as reduction in cell viability after 24 hrs by MTT assay; format: functional, cell-based; conditions: LN-18, 24 h; how it was run: as §3
U-87 MG [9] = test: Effect on cIAP1 expression in human U87MG cells at 12 to 25 uM after 24 hrs by Western blot analysis; format: functional, cell-based; conditions: U-87MG ATCC
How it was run: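 U87MG and U373MG exposed to a range of morusin concentrations for 24 h. Whole-cell extracts immunoblotted for cIAP1, with β-actin as internal control.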

[10] = Reduction of XIAP mRNA expression in human U87MG cells at 25 uM by RT-qPCR analysis; format: functional, cell-based; conditions: U-87MG ATCC, TDE = time-dependent effect
How it was run: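 U87MG cells were exposed to 25 μM morusin over a time course. Total RNA (1 μg) was reverse transcribed, and XIAP and survivin transcripts were measured by RT-qPCR against GAPDH. Results are mean ± SD from at least three independent experiments.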

T98G [11] = test: Induction of apoptosis in human T98G cells assessed as increase in cleaved PARP levels at 2.5 uM after 24 hrs by Western blot analysis in presence of TRAIL; format: functional, cell-based; how it was run: as §2
U-87 MG [12] = test: Induction of DR5 mRNA expression in human U87MG cells at 25 uM after 24 hrs by RT-qPCR analysis; format: functional, cell-based; conditions: U-87MG ATCC
How it was run: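 U87MG held at 25 μM morusin for the times indicated. Total RNA extracted; 1 μg reverse transcribed; DR5 mRNA measured by RT-qPCR against GAPDH. Mean ± SD.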

[13] = Cytotoxicity against human U251MG cells assessed as reduction in cell viability after 24 hrs by MTT assay; format: functional, cell-based; conditions: U-251, 24 h; how it was run: as §3
U-87 MG [14] = test: Effect on DcR1 expression in human U87MG cells upto 25 uM after 24 hrs by Western blot analysis; format: functional, cell-based; conditions: U-87MG ATCC; how it was run: as §1
U-251 [15] = test: Induction of DR5 expression in human U251MG cells after 24 hrs by Western blot analysis; format: functional, cell-based; how it was run: as §1
[16] = Reduction of XIAP expression in human U373MG cells at 25 uM by Western blot analysis; format: functional, cell-based; conditions: U-373MG ATCC, TDE = time-dependent effect
How it was run: (§5)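 Time course: U87MG and U373MG cells were exposed to 25 μM morusin for the indicated times. Whole-cell extracts were Western blotted, with β-actin as internal control.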

[17] = Reduction of survivin expression in human U373MG cells at 25 uM by Western blot analysis; format: functional, cell-based; conditions: U-373MG ATCC, TDE = time-dependent effect; how it was run: as §5
U373 MG = test: Induction of DR5 expression in human U373MG cells after 24 hrs by Western blot analysis; format: functional, cell-based; conditions: U-373MG ATCC; how it was run: as §1
[18] = molecular target: Signal transducer and activator of transcription 3 (Homo sapiens) (UniProt P40763); test: Inhibition of STAT3 phosphorylation in human U373MG cells measured up to 25 uM after 24 hrs by Western blot analysis; format: cell-based; conditions: U-373MG ATCC; how it was run: as §4
U-87 MG [19] = test: Induction of DR4 expression in human U87MG cells at 25 uM after 24 hrs by FITC-conjugated flow cytometric analysis; format: functional, cell-based; conditions: U-87MG ATCC
How it was run: (§6)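 Cells given 25 μM morusin for 24 h, then stained on ice for 30 min with 0.5 μg/mL FITC-conjugated anti-DR4, anti-DR5 or isotype IgG in FACS buffer. Surface expression read by flow cytometry.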

[20] = molecular target: Epidermal growth factor receptor (Homo sapiens) (UniProt P00533); test: Inhibition of EGFR phosphorylation in human U373MG cells measured up to 25 uM after 24 hrs by Western blot analysis; format: cell-based; conditions: U-373MG ATCC
Epidermal growth factor receptor (Homo sapiens), sequence (P00533 whole entry): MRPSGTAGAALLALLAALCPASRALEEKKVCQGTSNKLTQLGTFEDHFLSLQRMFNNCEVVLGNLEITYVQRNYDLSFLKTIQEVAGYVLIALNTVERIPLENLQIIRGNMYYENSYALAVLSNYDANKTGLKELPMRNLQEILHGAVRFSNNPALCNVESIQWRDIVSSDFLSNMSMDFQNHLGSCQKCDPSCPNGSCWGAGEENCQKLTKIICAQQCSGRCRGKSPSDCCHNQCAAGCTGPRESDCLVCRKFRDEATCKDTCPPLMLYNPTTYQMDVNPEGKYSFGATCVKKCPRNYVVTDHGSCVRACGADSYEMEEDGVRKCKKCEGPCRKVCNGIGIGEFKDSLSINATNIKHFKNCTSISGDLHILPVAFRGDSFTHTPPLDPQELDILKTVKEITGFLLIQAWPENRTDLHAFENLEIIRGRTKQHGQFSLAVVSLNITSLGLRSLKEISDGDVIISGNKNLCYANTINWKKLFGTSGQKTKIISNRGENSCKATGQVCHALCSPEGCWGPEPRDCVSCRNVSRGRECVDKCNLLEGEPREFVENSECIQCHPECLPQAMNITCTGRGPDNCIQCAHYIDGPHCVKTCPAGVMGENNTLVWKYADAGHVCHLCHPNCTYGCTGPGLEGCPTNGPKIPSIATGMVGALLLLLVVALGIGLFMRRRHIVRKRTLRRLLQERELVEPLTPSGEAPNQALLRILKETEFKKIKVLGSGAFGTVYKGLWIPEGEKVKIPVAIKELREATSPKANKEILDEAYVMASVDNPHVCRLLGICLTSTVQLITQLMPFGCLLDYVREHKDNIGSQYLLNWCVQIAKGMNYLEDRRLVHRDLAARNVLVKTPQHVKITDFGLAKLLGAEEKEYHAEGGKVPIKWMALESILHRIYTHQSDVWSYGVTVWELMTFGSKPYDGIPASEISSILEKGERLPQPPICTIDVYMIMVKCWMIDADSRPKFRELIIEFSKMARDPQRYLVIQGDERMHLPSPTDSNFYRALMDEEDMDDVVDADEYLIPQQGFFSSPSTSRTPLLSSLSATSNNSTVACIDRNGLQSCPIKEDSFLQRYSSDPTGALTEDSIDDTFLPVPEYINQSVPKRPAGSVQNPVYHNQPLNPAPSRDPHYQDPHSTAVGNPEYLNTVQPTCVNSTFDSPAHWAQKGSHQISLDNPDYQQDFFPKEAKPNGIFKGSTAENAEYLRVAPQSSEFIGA
How it was run: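 U87MG and U373MG exposed to a range of morusin concentrations for 24 h. Whole-cell lysates immunoblotted for phosphorylated EGFR, with β-actin as internal control.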

U-251 [21] = test: Induction of DR5 expression in human U251MG cells at 25 uM after 24 hrs by FITC-conjugated flow cytometric analysis; format: functional, cell-based; how it was run: as §6
U-87 MG [22] = test: Induction of apoptosis in human U87MG cells assessed as increase in cleaved caspase 3 levels at 2.5 uM after 24 hrs by Western blot analysis in presence of TRAIL; format: functional, cell-based; conditions: U-87MG ATCC; how it was run: as §2

CC(C)=CCc1c(-c2ccc(O)cc2O)oc2c3c(cc(O)c2c1=O)OC(C)(C)C=C3 [MORUSIN]
Activity (LN-18): inactive | Activity (U-87 MG [1]): Active | IC50 [2]: 24 µM | Activity [3]: Active | Activity (U-87 MG [4]): tde | Activity (T98G [5]): Active | inhibition [6]: Active | inhibition [7]: Dose-dependent effect | IC50 [8]: 24 µM | Activity (U-87 MG [9]): inactive | Activity [10]: tde | Activity (T98G [11]): Active | Activity (U-87 MG [12]): Active | IC50 [13]: 24 µM | Activity (U-87 MG [14]): inactive | Activity (U-251 [15]): Dose-dependent effect | inhibition [16]: tde | inhibition [17]: tde | Activity (U373 MG): Dose-dependent effect | inhibition [18]: Active | Activity (U-87 MG [19]): inactive | inhibition [20]: Active | Activity (U-251 [21]): Active | Activity (U-87 MG [22]): Active
